Our source for the IC50, viability and Activity values is ChEMBL document CHEMBL3351895, “Cytotoxicity of synthesized 1,4-naphthoquinone analogues on selected human cancer cell lines” (Bioorg Med Chem, 2014).

Assay [1] can be described thus: Cytotoxicity against human SNO cells assessed as cell survival after 48 hrs by XTT assay. For orientation: Formazan colour is commonly taken as a measure of viable cells.
Assay [2] deals with U-937. Description: Induction of apoptosis in human U937 cells assessed as viable cells at 2 ug/ml after 48 hrs by annexin V-FITC/propidium iodide staining-based flow cytometry (reference value: 81.3%). The following applies: U-937, 48 h, read-out: Activity. The class given is functional. A general note: In flow cytometry, cells or beads pass a laser one at a time.
The test system of assay [3] is U-937. As to the kind of experiment: Induction of apoptosis in human U937 cells assessed as necrotic cells at 2 ug/ml after 48 hrs by annexin V-FITC/propidium iodide staining-based flow cytometry (reference value: 1.4%). The class given is functional.
In assay [4] the test system is U-937. Description: Induction of apoptosis in human U937 cells assessed as early apoptotic cells at 2 ug/ml after 24 hrs by annexin V-FITC/propidium iodide staining-based flow cytometry (reference value: 6.3%). The class given is functional.
The nature of assay [5]: Cell cycle arrest in human U937 cells assessed as accumulation at subG1 phase at 2 ug/ml after 24 hrs by propidium iodide staining-based flow cytometric analysis (reference value: 15.1%). The class given is functional. Conditions: U-937. A digest of the protocol:
(§1)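 U937 cells in complete RPMI 1640 (10% FBS, 25 mM HEPES, 2 mM glutamine) seeded at 2 × 10^6 cells/ml in flasks, recovered 24 h, then treated with compounds in DMSO (2 µg/ml). Cisplatin (10 µM) served as positive control and DMSO as negative control. Cells were harvested at 24 or 48 h and stained with propidium iodide. Phase percentages were gated on singlet cells by flow cytometry. Three independent experiments.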

For assay [6], the system named is HeLa. Description: Cytotoxicity against human HeLa cells assessed as cell survival after 48 hrs by XTT assay.
Assay [7] can be described thus: Cell cycle arrest in human U937 cells assessed as accumulation at G0/G1 phase at 2 ug/ml after 48 hrs by propidium iodide staining-based flow cytometric analysis (reference value: 54.6%). The class given is functional. The following applies: U-937. An outline of the steps:
as §1

Assay [8] can be described thus: Cell cycle arrest in human U937 cells assessed as accumulation at G2/M phase at 2 ug/ml after 24 hrs by propidium iodide staining-based flow cytometric analysis (reference value: 12.5%). The class given is functional. The following applies: U-937. A digest of the protocol: as §1
Assay [9] is described as follows: Cell cycle arrest in human U937 cells assessed as accumulation at G0/G1 phase at 2 ug/ml after 24 hrs by propidium iodide staining-based flow cytometric analysis (reference value: 41.7%). The class given is functional. The following applies: U-937. An outline of the steps:
as §1

The test system of assay [10] is DU-145. As to the kind of experiment: Cytotoxicity against human DU145 cells assessed as cell survival after 48 hrs by XTT assay. Conditions: DU-145, 48 h.
For assay [11], the system named is U-937. As to the kind of experiment: Induction of apoptosis in human U937 cells assessed as early apoptotic cells at 2 ug/ml after 48 hrs by annexin V-FITC/propidium iodide staining-based flow cytometry (reference value: 5.7%). The class given is functional.
Assay [12] in a line: Cell cycle arrest in human U937 cells assessed as accumulation at S phase at 2 ug/ml after 48 hrs by propidium iodide staining-based flow cytometric analysis (reference value: 25.7%). The class given is functional. Conditions: U-937. An outline of the steps:
as §1

Assay [13] is described as follows: Cell cycle arrest in human U937 cells assessed as accumulation at S phase at 2 ug/ml after 24 hrs by propidium iodide staining-based flow cytometric analysis (reference value: 30.7%). The class given is functional. Conditions: U-937. An outline of the steps: as §1
Assay [14] relates to U-937. As to the kind of experiment: Cytotoxicity against human U937 cells assessed as cell survival after 24 hrs by XTT assay. The class given is functional, cell-based.
Assay [15] deals with U-937. As to the kind of experiment: Induction of apoptosis in human U937 cells assessed as late apoptotic cells at 2 ug/ml after 48 hrs by annexin V-FITC/propidium iodide staining-based flow cytometry (reference value: 11.7%). The class given is functional.
Assay [16] concerns U-937. Description: Induction of apoptosis in human U937 cells assessed as viable cells at 2 ug/ml after 24 hrs by annexin V-FITC/propidium iodide staining-based flow cytometry (reference value: 66%). The class given is functional. Conditions: U-937, 24 h, read-out: Activity.
Assay [17] relates to PBMC. As to the kind of experiment: Cytotoxicity against human PBMC assessed as cell survival after 24 hrs by fluorescence assay.
Assay [18] has as its system MCF7. Description: Cytotoxicity against human MCF7 cells assessed as cell survival after 48 hrs by XTT assay. Conditions: MCF7, 48 h.
The subject of assay [19] is U-937. As to the kind of experiment: Induction of apoptosis in human U937 cells assessed as necrotic cells at 2 ug/ml after 24 hrs by annexin V-FITC/propidium iodide staining-based flow cytometry (reference value: 24.7%). The class given is functional.
Assay [20] can be described thus: Cell cycle arrest in human U937 cells assessed as accumulation at G2/M phase at 2 ug/ml after 48 hrs by propidium iodide staining-based flow cytometric analysis (reference value: 16.6%). The class given is functional. Conditions: U-937. A digest of the protocol: as §1
The test system of assay [21] is U-937. Description: Induction of apoptosis in human U937 cells assessed as caspase 3/7 activation at 2 ug/ml after 24 hrs by fluorescence reader relative to control. The class given is functional. A digest of the protocol:
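U937 cells (2 × 10^6/ml, 24 h recovery) were exposed for 24 h to compounds in DMSO (2 µg/ml), with cisplatin 10 µM and DMSO controls. Cells were pelleted and resuspended in RPMI, at least 2 × 10^5 cells per well. (DEVD)2 substrate was added and cells incubated 2 h at 37 °C, 5% CO2, resuspended every 20 min. Fluorescence was read at 544/590 and 544/620 nm.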

The nature of assay [22]: Cell cycle arrest in human U937 cells assessed as accumulation at subG1 phase at 2 ug/ml after 48 hrs by propidium iodide staining-based flow cytometric analysis (reference value: 1.1%). The class given is functional. Conditions: U-937. An outline of the steps:
as §1

The subject of assay [23] is U-937. Description: Induction of apoptosis in human U937 cells assessed as late apoptotic cells at 2 ug/ml after 24 hrs by annexin V-FITC/propidium iodide staining-based flow cytometry (reference value: 3%). The class given is functional.

`Cc1cc(O)c2c(c1F)C(=O)C=CC2=O`: the IC50 in assay [1] is 18.9 µM; in [6], 10.2 µM; in assay [10], 15.4 µM; in assay [17], 189 µM; in assay [18] it was 20.3 µM. In addition, the viability at 2 µg/mL turned out to be 1.6% in assay [2] and 4.5% in [16]. Besides, the Activity worked out at 53.9% in assay [3]; 10.2% in assay [4]; 8.2% in [5]; 64.8% in assay [7]; 4.7% in assay [8]; 69.2% in [9]. For the same molecule, the Activity in assay [11] is 1%; in assay [12] it was 15.9%; in [13], 17.4%; in assay [14], “Not toxic”; in [15] it was 42.6%; in [19] it was 61.1%. For the same molecule, the Activity was 6.9% in assay [20], -5.21% in [21], 11.8% in assay [22] and 34.2% in assay [23].

In general, IC50 refers to the point on the concentration scale where inhibition reaches its midpoint.
